Source: ChEMBL document CHEMBL4359909, “De novo design approaches targeting an envelope protein pocket to identify small molecules against dengue virus” (Eur J Med Chem, 2019)
Values after ≈ are worked out from the molar mass of the structure shown. Active and inactive are the calls of the source. The calls are words filed in the database; no cut-off is given here.

Columns and labels:
Dengue virus = experiment: Antiviral activity in DENV infected in cells assessed as reduction in intracellular viral RNA level after 48 hrs by RT-PCR analysis
[1] = Cytotoxicity against human A549 cells assessed as reduction in cell viability after 48 hrs by MTT assay; format: cell-based
dengue virus type 2 = experiment: Antiviral activity against DENV-2 infected in human A549 or Mesocricetus auratus BHK21 cells preincubated for 30 mins further incubated for 1 hr followed by replacement of fresh medium containing compounds and measured at 8 hrs post infection by renilla luciferase assay; format: functional, organism-based
Method in brief: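 Reporter DENV-2 carrying Renilla luciferase, MOI 1. Inoculum preincubated 30 min with compound, left on cells 1 h, then replaced by fresh medium containing compound. Luciferase read at 8 h p.i., reflecting entry and translation of incoming genome. EC50 is the concentration giving a two-fold drop in luciferase versus control; mean of at least two independent experiments.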

[2] = Selectivity index, ratio of CC50 for human A549 or Mesocricetus auratus BHK21 cells to EC50 for antiviral activity against DENV-2 infected in A549or Mesocricetus auratus BHK21 cells; format: toxicity; details: read-out: Ratio CC50/EC50
[3] = Half life in simulated gastric fluid at 50 uM measured up to 120 mins at pH 1.2 by HPLC-MS analysis; format: ADME
Method in brief: (§1)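 DMSO stock diluted in acetonitrile, added to PBS (pH 7.4), SGF (pH 1.2) or SIF (pH 6.8) at 50 μM final; shaking water bath 37°C, triplicate. Samples at 0–120 min quenched with acetonitrile containing warfarin internal standard, centrifuged, diluted in methanol:water, analysed by HPLC-MS (C18, ESI positive); quantified by peak area ratio to internal standard.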

[4] = Half life in simulated intestinal fluid at 50 uM measured up to 120 mins at pH 6.8 by HPLC-MS analysis; format: ADME
Method in brief: as §1

[5] = Solubility in simulated intestinal fluid at 1 mg incubated for 24 hrs in shaker and measured after 24 hrs by shake-flask method based UV-VIS-NIR spectrophotometric analysis; format: physicochemical
Method in brief: (§2)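 Shake-flask method: 1.0 mg compound in 1 mL simulated intestinal fluid (pH 6.8), mixed at 1500 rpm at 37 °C for 24 h, then held at 37 °C for 24 h. Filtered at 0.2 µm and read by UV-VIS-NIR spectrophotometry against a calibration curve. Reported as mean ± SD of two independent experiments run in triplicate.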

[6] = Solubility in simulated gastric fluid at 1 mg incubated for 24 hrs in shaker and measured after 24 hrs by shake-flask method based UV-VIS-NIR spectrophotometric analysis; format: physicochemical
Method in brief: as §2, with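 “gastric” for “intestinal”, “1.2),” for “6.8),”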

[7] = Half life in mouse plasma at 50 uM measured up to 120 mins by HPLC-MS analysis; format: ADME, cell-free
Method in brief: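 Mouse plasma diluted to 80% with PBS, preheated; compound added at 50 μM final from DMSO stock; 37°C shaking, triplicate. Samples at 0–120 min deproteinized with cold acetonitrile plus warfarin internal standard, centrifuged at 4°C, supernatant diluted in methanol:water, HPLC-MS; peak area ratio to internal standard. Enalapril positive control.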

[8] = Solubility in PBS at 1 mg incubated for 24 hrs in shaker and measured after 24 hrs by shake-flask method based UV-VIS-NIR spectrophotometric analysis; format: physicochemical
Method in brief: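 Shake-flask method: 1.0 mg compound in 1 mL PBS (pH 7.4), mixed at 1500 rpm at 37 °C for 24 h, then held at 37 °C for 24 h. Filtered at 0.2 µm and read by UV-VIS-NIR spectrophotometry against a calibration curve. Reported as mean ± SD of two independent experiments run in triplicate.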

[9] = Half life in PBS at 50 uM measured up to 120 mins at pH 7.4 by HPLC-MS analysis; format: physicochemical
Method in brief: as §1

A549 = experiment: Cytotoxicity against human A549 cells at 50 uM after 48 hrs by MTT assay; format: cell-based; details: a549, 48 h

Compound	CC50 at 48 h [1]	EC50 (dengue virus type 2)	selectivity ratio [2]	other results
CC1(C)CC(Nc2nccc(Nc3ccc(-c4cccc(Cl)c4)cc3)n2)CC(C)(C)N1	5.1 µM	0.54 µM	10	Activity (Dengue virus): Active
Cc1ccc(Nc2ccnc(NCCN3CCOCC3)n2)cc1	> 50 µM	21.3 µM	> 2	
c1ccc(-c2ccc(Nc3ccnc(NCCN4CCCCC4)n3)cc2)cc1				half-life at 50 µM [3]: > 2 h; half-life at 50 µM [4]: > 2 h; solubility thermodynamic at 24 h [5]: 324 µg/mL (≈ 867 µM); solubility thermodynamic at 24 h [6]: 506 µg/mL (≈ 1350 µM); half-life at 50 µM [7]: > 2 h; solubility thermodynamic at 24 h [8]: 32 µg/mL (≈ 85.7 µM); half-life at 50 µM [9]: > 2 h
c1ccc(-c2ccc(Nc3ccnc(NCCN4CCOCC4)n3)cc2)cc1	59 µM	8.6 µM	7	
CN1CCN(c2nccc(Nc3ccc(-c4ccc(Cl)cc4)cc3)n2)CC1	23.5 µM	3.3 µM	5	
O=C(Nc1ccnc(NCCN2CCOCC2)n1)c1ccc(-c2ccccn2)s1	10.5 µM	3.3 µM	4	
CC1(C)CC(Nc2nccc(Nc3ccc(-c4ccccc4)cc3)n2)CC(C)(C)N1				half-life at 50 µM [3]: > 2 h; half-life at 50 µM [4]: > 2 h; solubility thermodynamic at 24 h [5]: 580 µg/mL (≈ 1440 µM); solubility thermodynamic at 24 h [6]: 76 µg/mL (≈ 189 µM); half-life at 50 µM [7]: > 2 h; solubility thermodynamic at 24 h [8]: 93 µg/mL (≈ 232 µM); half-life at 50 µM [9]: > 2 h
Cc1ccc(-c2ccc(Nc3ccnc(N4CCN(C)CC4)n3)cc2)cc1	27.7 µM	4.9 µM	6	
Clc1ccc(-c2ccc(Nc3ccnc(NCc4cccnc4)n3)cc2)cc1	25.7 µM	4.1 µM	6	
CC1(C)CC(Nc2nccc(NCc3ccc(F)cc3)n2)CC(C)(C)N1	12.8 µM	1.98 µM	7	
Clc1ccc(Nc2ccnc(NCc3cccnc3)n2)cc1		24 µM		
COc1ccc(CNc2ccnc(NC3CC(C)(C)NC(C)(C)C3)n2)cc1	18.3 µM	12.5 µM	2	
CN1CCN(c2nccc(Nc3ccc(-c4cccc(Cl)c4)cc3)n2)CC1	15.3 µM	2.9 µM	5	
CC1(C)CC(Nc2nccc(Nc3ccc(Cl)cc3)n2)CC(C)(C)N1	18.6 µM	1.9 µM	10	
OCCN1CCN(c2nccc(Nc3ccc(Cl)cc3)n2)CC1		24 µM		
Cc1ccc(-c2ccc(Nc3ccnc(NC4CC(C)(C)NC(C)(C)C4)n3)cc2)cc1	12 µM	1.51 µM	8	
CC1(C)CC(Nc2nccc(Nc3ccc(-c4ccc(Cl)cc4)cc3)n2)CC(C)(C)N1	9.8 µM	0.18 µM	54	Activity (Dengue virus): Active
c1ccc(-c2ccc(Nc3ccnc(OCCN4CCOCC4)n3)cc2)cc1		39.7 µM		
Clc1ccc(Nc2ccnc(NCCN3CCOCC3)n2)cc1	89.6 µM	23.6 µM	4	Activity (A549): Non-Toxic
Clc1cccc(-c2ccc(Nc3ccnc(NCc4cccnc4)n3)cc2)c1	18.5 µM	3.4 µM	5	
Clc1ccc(-c2ccc(Nc3ccnc(NCCN4CCCCC4)n3)cc2)cc1	14.3 µM	1.1 µM	13	
Clc1ccc(/C=N/Nc2ccnc(NCCN3CCOCC3)n2)c(Cl)c1	76.5 µM	10.6 µM	8	
Cc1ccc(CNc2ccnc(NC3CC(C)(C)NC(C)(C)C3)n2)cc1	15.2 µM	4.9 µM	3	
OCCN1CCN(c2nccc(Nc3ccc(-c4ccccc4)cc3)n2)CC1		19.9 µM		
Cc1ccc(-c2ccc(Nc3ccnc(NCCN4CCOCC4)n3)cc2)cc1	10.2 µM	1.8 µM	5	
Clc1ccc(CNc2ccnc(NCc3cccnc3)n2)cc1		23.7 µM		
CC1(C)CC(Nc2nccc(NCc3ccc(Cl)cc3)n2)CC(C)(C)N1	21.1 µM	1.8 µM	12	
